The source of these data is ChEMBL document CHEMBL1125832, “Synthesis and dopaminergic activity of 3-substituted 1-(aminomethyl)-3,4-dihydro-5,6-dihydroxy-1H-2-benzopyrans: characterization of an auxiliary binding region in the D1 receptor” (J Med Chem, 1991).

Structures are written as SMILES. Bounds are passed on as bounds.

Experiment [1] addresses Beta-1 adrenergic receptor (Rattus norvegicus, UniProt P18090). The experiment can be described thus: Binding affinity towards beta-1 adrenergic receptor using [3H]iodocyanopindolol as radioligand in competitive binding assay. The conditions noted are these: in the assay text read “[125I]iodocyanopindolol” for “[3H]iodocyanopindolol”. The procedure, abridged: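 β-adrenergic sites in rat striatal membranes. Label [125I]iodocyanopindolol at 50 pM final; nonspecific binding with 10 μM propranolol. Incubated 1 h at 37 °C, then filtered. Ki via Cheng-Prusoff.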

The target in experiment [2] is T1, Adrenergic receptor alpha-1 (Rattus norvegicus, UniProt P15823+P23944+P43140).
T1 sequence (P15823 whole entry): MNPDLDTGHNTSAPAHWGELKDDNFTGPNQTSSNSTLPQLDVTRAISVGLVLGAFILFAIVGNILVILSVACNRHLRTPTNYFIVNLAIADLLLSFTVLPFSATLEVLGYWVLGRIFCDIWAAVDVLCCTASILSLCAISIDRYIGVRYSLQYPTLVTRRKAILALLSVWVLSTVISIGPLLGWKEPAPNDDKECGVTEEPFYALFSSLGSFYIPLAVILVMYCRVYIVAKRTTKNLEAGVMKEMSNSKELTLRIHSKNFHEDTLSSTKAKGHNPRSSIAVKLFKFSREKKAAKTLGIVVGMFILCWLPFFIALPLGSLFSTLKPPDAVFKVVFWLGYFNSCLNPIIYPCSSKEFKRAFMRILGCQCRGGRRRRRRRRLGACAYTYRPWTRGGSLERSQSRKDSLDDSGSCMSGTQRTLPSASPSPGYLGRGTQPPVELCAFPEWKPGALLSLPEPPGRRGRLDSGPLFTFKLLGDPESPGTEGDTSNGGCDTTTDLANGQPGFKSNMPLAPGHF
T1 sequence (P23944 whole entry): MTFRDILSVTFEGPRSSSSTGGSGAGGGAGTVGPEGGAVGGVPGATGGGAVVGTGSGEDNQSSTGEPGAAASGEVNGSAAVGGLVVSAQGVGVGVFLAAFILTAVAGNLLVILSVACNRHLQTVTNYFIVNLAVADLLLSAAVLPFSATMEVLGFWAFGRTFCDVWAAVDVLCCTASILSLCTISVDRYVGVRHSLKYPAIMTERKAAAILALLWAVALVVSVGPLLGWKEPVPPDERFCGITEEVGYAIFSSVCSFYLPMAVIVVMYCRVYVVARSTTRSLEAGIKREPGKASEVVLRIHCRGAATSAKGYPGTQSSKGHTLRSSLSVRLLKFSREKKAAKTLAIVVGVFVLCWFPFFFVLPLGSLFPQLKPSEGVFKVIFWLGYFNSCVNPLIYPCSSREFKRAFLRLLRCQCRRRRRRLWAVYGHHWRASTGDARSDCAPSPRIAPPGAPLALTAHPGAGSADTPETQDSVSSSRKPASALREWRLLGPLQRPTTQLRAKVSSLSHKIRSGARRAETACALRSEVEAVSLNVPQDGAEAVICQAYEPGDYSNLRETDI
T1 sequence (P43140 whole entry): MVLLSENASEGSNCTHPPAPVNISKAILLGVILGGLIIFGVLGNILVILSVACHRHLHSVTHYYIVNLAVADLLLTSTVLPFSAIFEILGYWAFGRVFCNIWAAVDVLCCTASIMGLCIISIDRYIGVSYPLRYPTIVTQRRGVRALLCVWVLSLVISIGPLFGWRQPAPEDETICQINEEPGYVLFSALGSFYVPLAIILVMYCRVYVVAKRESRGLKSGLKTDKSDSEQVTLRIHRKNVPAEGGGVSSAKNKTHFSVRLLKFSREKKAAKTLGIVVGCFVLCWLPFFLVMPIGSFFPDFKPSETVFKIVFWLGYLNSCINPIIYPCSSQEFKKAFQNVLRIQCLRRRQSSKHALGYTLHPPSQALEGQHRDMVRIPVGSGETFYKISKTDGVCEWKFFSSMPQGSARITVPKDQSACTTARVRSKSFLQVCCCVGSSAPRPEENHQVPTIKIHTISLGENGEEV
The experiment can be described thus: Binding affinity towards alpha-1 adrenergic receptor using [3H]prazosin as radioligand in competitive binding assay. It counts as protein assay. The procedure, abridged:
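Frozen rat cortex membranes (300g then 48000g spins) in Tris pH 7.4 buffer with salts and ascorbate. [3H]prazosin at 1.0 nM final; nonspecific binding with 10 μM phentolamine. Incubated 45 min at 37 °C, then filtered. Ki via Cheng-Prusoff.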

Sequence of Beta-1 adrenergic receptor (P18090 whole entry): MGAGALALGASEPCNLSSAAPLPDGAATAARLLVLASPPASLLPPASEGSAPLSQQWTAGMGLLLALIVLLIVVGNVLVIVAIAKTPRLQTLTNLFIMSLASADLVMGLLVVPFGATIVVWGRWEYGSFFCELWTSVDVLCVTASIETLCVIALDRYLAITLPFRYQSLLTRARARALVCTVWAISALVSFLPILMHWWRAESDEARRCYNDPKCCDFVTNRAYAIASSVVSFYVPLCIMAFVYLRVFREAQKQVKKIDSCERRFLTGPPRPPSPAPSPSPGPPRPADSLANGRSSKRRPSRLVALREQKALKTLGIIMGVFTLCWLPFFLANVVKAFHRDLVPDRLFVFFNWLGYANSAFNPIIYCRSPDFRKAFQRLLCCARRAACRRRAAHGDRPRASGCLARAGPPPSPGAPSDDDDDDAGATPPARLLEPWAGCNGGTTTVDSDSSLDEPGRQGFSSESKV

`NC[C@@H]1O[C@H](c2ccccc2)Cc2c1ccc(O)c2O`: the Ki in experiment [1] and in experiment [2] was greater than 10 µM each time.
Take `NC[C@@H]1OC(c2ccccc2)Cc2c1ccc(O)c2O` (some centres not stated): the Ki was greater than 10 µM in experiment [1] and 10.8 µM in experiment [2].
In the same order, the values of `NC[C@H]1O[C@@H](c2ccccc2)Cc2c1ccc(O)c2O` are greater than 10 µM and 6.06 µM.
In the same order, the values of `CC(C)(C)C1Cc2c(ccc(O)c2O)[C@H](CN)O1` (some centres not stated) are greater than 10 µM and greater than 10 µM.
For `NC[C@@H]1OC(C2CCCCC2)Cc2c1ccc(O)c2O` (some centres not stated), the Ki in experiment [1] and in experiment [2] was greater than 10 µM in each case.
As to `C=CCNC[C@@H]1OC(C2CCCCC2)Cc2c1ccc(O)c2O` (some centres not stated), the Ki in experiment [1] and in experiment [2] was greater than 10 µM throughout.
